The values below come from ChEMBL document CHEMBL1122231, “Synthesis, benzodiazepine receptor binding, and anticonvulsant activity of 2,3-dihydro-3-oxo-5H-pyrido[3,4-b][1,4]benzothiazine-4-carbonitriles” (J Med Chem, 1983).

For assay [1], the system named is Mus musculus. The experiment in a line: Inhibition of pentylenetetrazole (PTZ) induced convulsions in mice at 64 mg/kg after 30 min; 0/10. The format is functional.
Assay [2] has as its target GABA-A receptor; anion channel. Nature of the assay: Inhibition of binding of tritiated 3[H]diazepam radioligand to rat brain homogenates. In kind it is tissue-based. The essentials:
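Rat brain membranes incubated with [3H]diazepam (final 4 μM) and six to eight concentrations of test drug, 30 °C for 10 min, then 4 °C for 20 min. Reactions were stopped by vacuum filtration through glass-fiber filters. Nonspecific binding was defined with 4 μM unlabeled diazepam. IC50 is the concentration giving 50% inhibition of [3H]diazepam binding to membranes.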

Assay [3] relates to Mus musculus. Nature of the assay: Inhibition of pentylenetetrazole (PTZ) induced convulsions in mice at 64 mg/kg after 60 min; 0/10. The format is functional.
The subject of assay [4] is Mus musculus. The experiment in a line: Inhibition of pentylenetetrazole (PTZ) induced convulsions in mice at 4 mg/kg after 30 min; 0/10. The format is functional.
The subject of assay [5] is Mus musculus. Nature of the assay: Inhibition of pentylenetetrazole (PTZ) induced convulsions in mice at 10 mg/kg after 60 min; 1/10. In kind it is functional.
Assay [6] has as its system Mus musculus. Nature of the assay: Inhibition of pentylenetetrazole (PTZ) induced convulsions in mice at 64 mg/kg after 60 min; 2/10. The format is functional.
In assay [7] the test system is Mus musculus. Nature of the assay: Inhibition of pentylenetetrazole (PTZ) induced convulsions in mice at 64 mg/kg after 30 min; 4/10. The format is functional.
In assay [8] the test system is Mus musculus. Nature of the assay: Inhibition of pentylenetetrazole (PTZ) induced convulsions in mice at 64 mg/kg after 60 min; 1/10. The format is functional.
For assay [9], the system named is Mus musculus. The experiment in a line: Minimum effective dose after intraperitoneal administration. In kind it is functional. The note with it: ip, read-out: MED.
In assay [10] the test system is Mus musculus. The experiment in a line: Inhibition of pentylenetetrazole (PTZ) induced convulsions in mice at 10 mg/kg after 60 min; 0/10. In kind it is functional.
In assay [11] the test system is Mus musculus. The experiment in a line: Inhibition of pentylenetetrazole (PTZ) induced convulsions in mice at 4 mg/kg after 30 min. The format is functional. To be noted: 0.5 h.
Assay [12] has as its system Mus musculus. The experiment in a line: Inhibition of pentylenetetrazole (PTZ) induced convulsions in mice at 100 mg/kg after 60 min; 2/10. The format is functional.
In assay [13] the test system is Mus musculus. Nature of the assay: Inhibition of pentylenetetrazole (PTZ) induced convulsions in mice at 64 mg/kg after 60 min; 10/10. In kind it is functional.
The test system of assay [14] is Mus musculus. Nature of the assay: Inhibition of pentylenetetrazole (PTZ) induced convulsions in mice at 10 mg/kg after 60 min. In kind it is functional. The note with it: 1 h.
The subject of assay [15] is Mus musculus. Nature of the assay: Inhibition of pentylenetetrazole (PTZ) induced convulsions in mice at 64 mg/kg after 30 min; 1/10. In kind it is functional.
Assay [16] deals with Mus musculus. The experiment in a line: Inhibition of pentylenetetrazole (PTZ) induced convulsions in mice at 64 mg/kg after 30 min; 2/10. The format is functional.
For assay [17], the system named is Mus musculus. The experiment in a line: Inhibition of pentylenetetrazole (PTZ) induced convulsions in mice at 4 mg/kg after 30 min; 1/10. In kind it is functional.
Assay [18] deals with Mus musculus. Nature of the assay: Inhibition of pentylenetetrazole (PTZ) induced convulsions in mice at 64 mg/kg after 30 min; 5/10. The format is functional.
The test system of assay [19] is Mus musculus. The experiment in a line: Inhibition of pentylenetetrazole (PTZ) induced convulsions in mice at 100 mg/kg after 60 min; 6/10. In kind it is functional.
In assay [20] the test system is Mus musculus. The experiment in a line: Inhibition of pentylenetetrazole (PTZ) induced convulsions in mice at 4 mg/kg after 30 min; 2/10. In kind it is functional.
Assay [21] relates to Mus musculus. The experiment in a line: Inhibition of pentylenetetrazole (PTZ) induced convulsions in mice at 64 mg/kg after 60 min; 7/10. In kind it is functional.
For assay [22], the system named is Mus musculus. The experiment in a line: Inhibition of pentylenetetrazole (PTZ) induced convulsions in mice at 100 mg/kg after 60 min; 8/10. In kind it is functional.
The subject of assay [23] is Mus musculus. The experiment in a line: Inhibition of pentylenetetrazole (PTZ) induced convulsions in mice at 10 mg/kg after 60 min; 3/10. The format is functional.

Each structure is given as a SMILES string.

As for `CN1c2ccccc2Sc2cnc(O)c(C#N)c21`, the “No. of mice protected” value with Mus musculus [1], with Mus musculus [3] and in the assay with Mus musculus [4] was 0 each time. The IC50 in assay [2] is 314 nM.

As for `COc1cc2c(cc1OC)Sc1cnc(O)c(C#N)c1N2`, the 50% inhibitory concentration (IC50) in [2] was determined as 100000 nM. In addition, the “No. of mice protected” value is on record as 1 in the assay with Mus musculus [5] and 2 in the assay with Mus musculus [6].

As for `N#Cc1c(O)ncc2c1Nc1ccccc1S2`, the “No. of mice protected” value stood at 4 in the assay with Mus musculus [7], 1 with Mus musculus [8], 0 with Mus musculus [10] and 0 in the assay with Mus musculus [4]. Besides, the IC50 in [2] came out at 450 nM. Also, in the assay on Mus musculus [9], the minimal effective dose stood at 60 mg/kg. Further, the median effective dose (ED50) in the assay on Mus musculus [11] came out at 62 mg/kg.

For the compound `N#Cc1c(O)ncc2c1Nc1ccc(Cl)cc1S2`, the IC50 in [2] was determined as 320 nM. Also, the “No. of mice protected” value in the assay on Mus musculus [12] was 2.

In assay [2], `CNC1=Nc2ccc(Cl)cc2C(c2ccccc2)=[N+]([O-])C1` [CHLORDIAZEPOXIDE] showed an IC50 of 442 nM. In addition, the 50% effect level in the assay with Mus musculus [11] (ED50) was put at a dose of 1.25 mg/kg.

In the case of `N#Cc1c(O)ncc2c1Nc1cc(Cl)ccc1S2`, the IC50 in assay [2] came to 400 nM. For the same compound, the “No. of mice protected” value was found to be 10 with Mus musculus [13] and 1 in the assay with Mus musculus [5]. Also, the ED50 worked out at 32 mg/kg with Mus musculus [14] and 26 mg/kg with Mus musculus [11].

As for `Cn1cc2c(c(C#N)c1=O)Nc1ccccc1S2`, the “No. of mice protected” value stood at 1 in the assay on Mus musculus [15], 2 with Mus musculus [12] and 0 in the assay on Mus musculus [4]. The compound also returned an IC50 in assay [2] of 17000 nM.

For the compound `N#Cc1c(O)ncc2c1Nc1ccccc1S2(=O)=O`, the “No. of mice protected” value in the assay with Mus musculus [16] is recorded as 2; in the assay with Mus musculus [17], 1; with Mus musculus [6], 2. The compound further came in with a concentration for half-maximal inhibition (IC50) in assay [2] of 11000 nM.

`N#Cc1c(O)ncc2c1Nc1ccc(Br)cc1S2` registered a half-maximal inhibitory concentration (IC50) in assay [2] of 8000 nM. Besides, the “No. of mice protected” value with Mus musculus [18] is listed as 5; with Mus musculus [10], 0; in the assay on Mus musculus [12], 2; in the assay with Mus musculus [4], 0.

As for `N#Cc1c(O)ncc2c1Nc1cc(Cl)ccc1[S+]2[O-]` (stereo unspecified), the “No. of mice protected” value was determined as 2 in the assay on Mus musculus [16], 0 with Mus musculus [10], 6 with Mus musculus [19] and 0 in the assay with Mus musculus [4]. Also, in assay [2], the IC50 was determined as 35000 nM.

In [2], `N#Cc1c(O)ncc2c1Nc1ccc(Cl)cc1S2(=O)=O` returned a concentration for half-maximal inhibition (IC50) of 634 nM. Besides, the “No. of mice protected” value with Mus musculus [18] is 5; with Mus musculus [17], 1.

`Cc1nc(O)c(C#N)c2c1Sc1ccccc1N2`: the “No. of mice protected” value with Mus musculus [15] is listed as 1; in the assay with Mus musculus [12], 2; with Mus musculus [4], 0. The compound also returned an IC50 in assay [2] of 1700 nM.

As to `N#Cc1c(O)ncc2c1Nc1ccc(N)cc1S2`, the “No. of mice protected” value with Mus musculus [20] is 2; in the assay on Mus musculus [18], 5; in the assay with Mus musculus [21], 7. The compound further returned an IC50 in [2] of 910 nM.

`CN1c2ccccc2Sc2cn(C)c(=O)c(C#N)c21` displayed an IC50 in assay [2] of 100000 nM. Also, the “No. of mice protected” value in the assay with Mus musculus [18] stood at 5; in the assay with Mus musculus [4], 0.

In assay [2], `N#Cc1c(O)ncc2c1Nc1ccc([N+](=O)[O-])cc1S2` displayed an IC50 of 800 nM. The “No. of mice protected” value with Mus musculus [5] was 1; in the assay with Mus musculus [12] it was 2; with Mus musculus [4] it was 0.

Regarding `N#Cc1c(O)ncc2c1Nc1ccccc1[S+]2[O-]` (stereo unspecified), the “No. of mice protected” value in the assay with Mus musculus [22] is on record as 8; with Mus musculus [23], 3. For the same compound, the half-maximal inhibitory concentration (IC50) in assay [2] was found to be 4250 nM. In the assay with Mus musculus [14], this compound registered an ED50 of 41 mg/kg.

For the compound `N#Cc1c(O)ncc2c1Nc1cc(Cl)ccc1S2(=O)=O`, the “No. of mice protected” value is 2 in the assay on Mus musculus [16] and 1 in the assay with Mus musculus [17]. Besides, in assay [2], the IC50 amounted to 7600 nM.

A word on the IC50: it is the concentration at which inhibition is half-maximal. Read a low IC50 as higher potency. As usually defined, the ED50 is the dose that gives a 50% effect, or the effect in half of the subjects.
